# High-throughput results as filed in PubChem.
# This is a sample that favours compounds with a hit; in the whole collection about 1.9% have one here.
# M4 antag: blocks acetylcholine activation of human M4 receptor; P08173; CHO-hM4 cells, ACh EC80, Fluo-8 calcium fluorescence; inhibition, % at 3 µM; 0.73% of 360,000 active;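 active = inhibition above its plate's cutoff, the mean inhibition of sample wells plus 3 SD, cut at about 27% in these data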;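 note: 0% = acetylcholine EC80 with DMSO and 100% = DMSO without agonist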
# CHRM5 agonist: CHRM5 agonism in calcium assay | P08912 | CHO-K1 hM5 cells, Fluo-8 calcium fluorescence; 0% DMSO wells, 100% maximal acetylcholine response | activation, % at 3 µM | 0.19% of 360,000 active | AID 624037;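 active = activation above the run's mean over test compounds plus 3 SD, cut at about 23% in these data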;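 note: signal is peak over basal fluorescence ratio across the kinetic read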
# Target sequence (P08912 whole entry, looked up): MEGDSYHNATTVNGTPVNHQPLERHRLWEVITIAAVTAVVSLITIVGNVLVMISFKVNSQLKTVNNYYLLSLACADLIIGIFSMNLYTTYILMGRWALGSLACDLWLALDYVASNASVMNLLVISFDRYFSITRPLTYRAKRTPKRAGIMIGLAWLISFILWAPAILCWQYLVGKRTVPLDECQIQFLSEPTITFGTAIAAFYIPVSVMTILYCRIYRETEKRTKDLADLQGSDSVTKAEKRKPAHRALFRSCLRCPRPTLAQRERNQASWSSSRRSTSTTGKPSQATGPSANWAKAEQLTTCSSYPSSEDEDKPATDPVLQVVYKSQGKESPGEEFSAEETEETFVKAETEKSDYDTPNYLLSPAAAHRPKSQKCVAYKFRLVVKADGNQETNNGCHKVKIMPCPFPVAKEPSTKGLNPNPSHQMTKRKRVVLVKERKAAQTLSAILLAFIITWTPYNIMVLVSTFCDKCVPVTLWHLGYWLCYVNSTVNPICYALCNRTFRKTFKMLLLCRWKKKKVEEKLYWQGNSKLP
# M5 antag: CHRM5 antagonism in calcium assay; inhibition, % at 3 µM; AID 624040; CHO-hM5 cells, Fluo-8 calcium fluorescence, ACh EC80; 0.59% of 360,000 active; P08912;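 active = inhibition above a per-plate cutoff, the mean of that plate's test compounds plus 3 SD, cut at about 27% in these data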;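 note: 0% = acetylcholine EC80 with DMSO and 100% = DMSO without agonist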
# CHRM5 PAM: CHRM5 positive allosteric modulation. CHO-K1 hM5, Fluo-8 calcium, ACh EC20 PAM; 0% = ACh EC20, 100% = ACh EC100. activation, % at 3 µM. 0.3% of 360,000 active. AID 624038;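 active = activation above the run cutoff, the mean activation of all test compounds plus 3 SD, cut at about 18% in these data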
#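 System – CHO-K1 hM5 cells · Compound – 3 µM, single dose · Incubation – compound preincubation 140 s before EC20 acetylcholine addition · Technique – Fluo-8 calcium fluorescence · Measure – Max/basal fluorescence ratio as % of EC20–EC100 ACh window · Benchmarks – low control EC20 acetylcholine (0%), high control EC100 acetylcholine (100%) · Replication – singlicate, one well per test compound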
# M4 ag: agonists of human muscarinic M4 receptor (CHRM4). CHO-K1 hM4/Gqi5, Fluo-8 calcium fluorescence; vehicle 0%, full acetylcholine response 100%. activation, % at 3 µM. 0.14% of 360,000 active. AID 624127;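 active = activation above the run mean over all test wells plus 3 SD, cut at about 32% in these data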;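 note: peak over basal fluorescence ratio per well then scaled between controls; 0% = DMSO wells and 100% = acetylcholine at EC100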
# M4 PAM: CHRM4 positive allosteric modulation. CHO-K1 hM4/Gqi5, Fluo-8 calcium fluorescence, ACh EC20; 0% = ACh EC20, 100% = maximal ACh. P08173. 0.4% of 360,000 active. activation, % at 3 µM;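 active = activation above its plate's cutoff, the mean activation of sample wells plus 3 SD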
# * marks the source's active call; other numbers are inactive results.
SMILES,M4 antag,CHRM5 agonist,M5 antag,CHRM5 PAM,M4 ag,M4 PAM
COc1ccc(CN2C(=O)CSCC2(C)C(=O)Nc2ccc3c(c2)OCCO3)cc1 (stereo not given),10,-5,0,0,0,1
Clc1ccc(-n2c(SC/C=C/c3ccccc3)nnc2-c2cccnc2)cc1,12,0,-3,-3,4,1
CCN(Cc1ccccc1)C(=O)c1ccc(C(=O)N(CC)Cc2ccccc2)cc1,9,-3,28*,-9,5,-6
C=CCNC(=O)Nc1ccc2nc(C)sc2c1,1,1,-8,7,3,11
O=C(CN1CCN(C(c2ccccc2)c2ccccc2)CC1)N1CCOCC1,37*,-5,24,-14,2,-16
O=C(O)COCC(=O)N1CCN(C(c2ccccc2)c2ccccc2)CC1,41*,-16,40*,-31,16,-50
Cc1cccc(-c2cc(NCCc3cccnc3)n3nccc3n2)c1,-4,1,4,-5,3,-6
COc1ccc(CNC(=O)COC(=O)[C@H](Cc2c[nH]c3ccccc23)NC(=O)c2cccs2)cc1,31*,0,11,-14,12,-23
Nc1c(-c2ccccc2)cnn1-c1cccc([N+](=O)[O-])c1,-5,-8,7,-17,2,-4
Cc1cc2nc(-c3ccc(F)cc3)c(Cc3cccc(Cl)c3)n2c(C)c1Br,-4,2,-13,-2,-2,5
COc1cccc(S(=O)(=O)Nc2ccc(C(O)(C(F)(F)F)C(F)(F)F)cc2)c1,-2,-2,3,-4,3,-5
O=C(C[n+]1ccccc1)N1c2ccccc2Sc2ccccc21,99*,-10,98*,-18,1,-27
O=S1(=O)CC(N2CCN(CC3CC3)CC2)CN1Cc1cn(Cc2ccccc2C(F)(F)F)nn1 (stereo not given),-15,-4,-6,1,1,5
C[C@H](O)[C@@H]1CN2CCc3c([nH]c4ccccc34)[C@@H]2C[C@@H]1N(C)Cc1cc(Cl)cc(Cl)c1,5,1,1,-3,0,-10
CN(C)CCOC(=O)C1(c2ccccc2)CCOCC1,9,-11,13,-28,0,-6
COc1cc(-c2cc(NC=O)c3ncc(-c4ccc(C(C)=O)cc4)n3c2)ccc1O,-7,0,13,-9,10,-1
Cc1c(C(=O)NCCC#N)sc(=O)n1Cc1ccccc1F,3,2,0,-1,0,-2
O=C(CSc1nc(O)cc(=O)n1-c1ccccc1)Nc1ccc2c3c(cccc13)CC2,-12,0,-4,8,1,20*
CCOC(=O)c1c(-c2ccc(C)cc2)csc1NC(=O)/C(C#N)=C/c1ccc(O)c(OC)c1,2,5,-13,8,3,1
CCC(OC(=O)c1ccco1)C(=O)NCc1ccc2c(c1)OCO2 (stereo not given),-26,-1,3,-2,2,19*
Cc1ccc(NC(=S)NCCSc2ccc(Cl)cc2)cc1,36*,-15,17,-33,8,-28
COc1ccc(OCCNC(=O)c2ccc3nc(C)c(N(C)Cc4ccc(NC(C)=O)cc4)n3c2)cc1,-10,-1,4,-8,6,1
CSc1ccc(Cn2nnc(C(=O)NCc3ccccc3)c2N)cc1,-8,42*,9,-4,61*,-3
O=C1N=C(N2CCN(c3ccccc3)CC2)S/C1=C/c1cccs1,-3,-3,27*,-11,3,-4
Cn1cc(CN2CCC(C(=O)NC(c3ccc(-c4ccccc4)cc3)c3cnccn3)CC2)c2ccccc21 (stereo not given),28*,1,11,-3,29,-10
SMILES,M4 antag,CHRM5 agonist,M5 antag,CHRM5 PAM,M4 ag,M4 PAM
C=CCC[C@H](Cc1ccc(F)cc1)C(=O)OC[C@@H](Cc1c[nH]c2ccccc12)NC(=O)[C@H](CC=C)CC(=O)N(CCO)Cc1ccccc1,45*,3,15,-15,10,-3
COc1ccc(NC(=O)c2oc3ccc(S(=O)(=O)N4CCC5(CC4)OCCO5)cc3c2C)cc1,26,12,19,-24,32*,-10
O=c1c(-c2ccco2)[n+]([O-])c2ccccc2n1OCc1c(F)cccc1F,-13,9,-15,19*,5,0
Clc1cccc(Oc2cnc3ccccc3n2)c1,3,1,0,8,-1,30*
COc1ccc(-c2nc3ccccc3nc2-c2ccc(OC)c(OC)c2)cc1OC,-1,-13,39*,-7,8,0
CN1C(=O)CC2(C)C1=CCc1scnc12 (stereo not given),12,0,1,-2,0,-3
O=C(CCn1cnc(-c2ccccc2)c1-c1ccccc1)N/N=C/c1ccc(O)cc1,-5,-2,5,-4,0,-1
CC1(C(=O)NS(=O)(=O)c2ccc(C#N)cc2)CCN1C(=O)Cc1ccccc1Cl (stereo not given),-9,1,-2,0,0,1
CC(=O)N1CCOc2ccc(S(=O)(=O)N(C)c3ccc(C)cc3)cc21,29*,-4,6,-8,6,2
CCN(C)C1CN(Cc2cn(Cc3cc(C)cc(C)c3)nn2)S(=O)(=O)C1 (stereo not given),-1,0,4,-5,0,2
COC(=O)[C@]12CCCCC=C1N(Cc1ccco1)C(=O)[C@H](CC(=O)NCC13CC4CC(CC(C4)C1)C3)C2,-7,1,11,-4,1,12
CCOC(=O)C(C(=O)Nc1ccc(C)cc1)C1CCCCC1 (stereo not given),-2,-8,-1,7,0,45*
OC[C@@H]1CN(Cc2cccnc2)C[C@H](n2cnc3c(NC4CCCC4)ncnc32)O1,-5,0,3,-1,0,-6
CC(C)(C)OC(=O)NCc1ccc(CNC(=O)c2nc[nH]c2C(=O)NCc2ccc(CNC(=O)OC(C)(C)C)cc2)cc1,2,5,1,-10,8,-4
COc1ccc(CSc2nnc3[nH]c(=O)cc(N)n23)cc1,-8,-7,35*,-13,1,20
CCOC(=O)[C@]12CCC=C1N(Cc1ccco1)C(=O)[C@H](CC(=O)NCCCOC)C2,5,3,-7,5,0,2
CCC(C)(NC(=O)c1ccccc1)C(=O)O (stereo not given),22,-2,-2,9,1,31*
CCc1ccc2c(c1)cc(CN(C(=S)Nc1ccccc1)C1CC1)c1nnnn12,-15,-2,4,3,0,32*
C=CCNC(=O)c1oc2ccc(S(=O)(=O)N3CCC4(CC3)OCCO4)cc2c1C,-3,1,-12,-1,3,4
